Data: ChEMBL document CHEMBL1127376, “Agents combining thromboxane receptor antagonism with thromboxane synthase inhibition: [[[2-(1H-imidazol-1-yl)ethylidene]amino]oxy]alkanoic acids” (J Med Chem, 1994)

Tests used:
Thromboxane A2 receptor = biological target: T1, Thromboxane A2 receptor (Homo sapiens, UniProt P21731); test: In vitro thromboxane-A2 receptor binding affinity to displace by 50% [3H]-SQ 29548 binding from washed human platelets
T1 sequence (P21731 whole entry): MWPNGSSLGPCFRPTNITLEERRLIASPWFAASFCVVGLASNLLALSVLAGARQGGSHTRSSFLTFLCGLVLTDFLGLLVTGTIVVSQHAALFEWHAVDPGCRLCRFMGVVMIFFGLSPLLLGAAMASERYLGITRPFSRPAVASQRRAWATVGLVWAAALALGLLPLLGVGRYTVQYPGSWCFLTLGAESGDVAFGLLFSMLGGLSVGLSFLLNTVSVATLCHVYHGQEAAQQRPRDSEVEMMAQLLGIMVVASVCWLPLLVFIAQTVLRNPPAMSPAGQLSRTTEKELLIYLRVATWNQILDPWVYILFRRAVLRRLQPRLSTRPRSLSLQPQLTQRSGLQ

[1] = biological target: T2, Thromboxane-A synthase (Rattus norvegicus) (UniProt P49430); test: Tested for the in vitro inhibition of thromboxane-A2 synthase in rat whole blood during clotting at 37 degrees Celsius at >1 uM; format: tissue-based
T2 sequence (whole entry): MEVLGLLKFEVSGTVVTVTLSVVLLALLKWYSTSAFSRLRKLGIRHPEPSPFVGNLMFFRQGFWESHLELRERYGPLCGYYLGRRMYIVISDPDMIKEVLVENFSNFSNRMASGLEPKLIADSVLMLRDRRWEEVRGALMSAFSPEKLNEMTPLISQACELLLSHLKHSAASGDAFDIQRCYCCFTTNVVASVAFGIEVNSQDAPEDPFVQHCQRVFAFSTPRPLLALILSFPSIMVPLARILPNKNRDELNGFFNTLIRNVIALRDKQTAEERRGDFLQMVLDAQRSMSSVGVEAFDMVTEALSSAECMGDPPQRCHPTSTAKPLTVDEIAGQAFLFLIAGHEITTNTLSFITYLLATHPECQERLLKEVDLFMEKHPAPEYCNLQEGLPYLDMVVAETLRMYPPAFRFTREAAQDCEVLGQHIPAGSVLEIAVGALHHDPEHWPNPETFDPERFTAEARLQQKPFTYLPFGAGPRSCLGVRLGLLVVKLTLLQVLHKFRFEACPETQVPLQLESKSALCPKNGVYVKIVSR
How it was run: (§1)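 Rat whole blood allowed to clot 1 h at 37 °C with test agent, then spun for serum, stored -20 °C. Serum TxB2 measured by RIA with [3H]TxB2 and rabbit antiserum, incubated 16–24 h at 4 °C, charcoal separation, scintillation counting.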

Thromboxane-A synthase = biological target: T3, Thromboxane-A synthase (Rattus norvegicus, UniProt P49430); test: In vitro inhibition of thromboxane-A2 synthase in rat whole blood during clotting at 37 degrees Centigrade; format: tissue-based; how it was run: as §1
T3 sequence (P49430 whole entry): T2 sequence (whole entry)

Homo sapiens = species on record: Homo sapiens; test: Tested in vitro for the umolar concentration required to inhibit U-46,619-induced platelet aggregation in human platelet rich plasma (PRP); format: functional
How it was run: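 Citrated human blood (3.8%, 9:1), PRP by centrifugation. PRP preincubated 5 min at 37 °C with vehicle or compound, then challenged with a submaximal U46619 concentration chosen from a concentration–response curve. Aggregation followed by photoelectric aggregometry.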

[2] = biological target: T2, Thromboxane-A synthase (Rattus norvegicus); test: Tested for in vitro inhibition of TxA synthase in rat whole blood at 1 uM; format: tissue-based

SMILES | IC50 (Thromboxane A2 receptor) [nM] | inhibition [1] [%] | IC50 (Thromboxane-A synthase) [nM] | IC50 (Homo sapiens) [nM] | inhibition [2] [%]
O=C(O)/C=C/CCCO/N=C(\c1ccccc1)C(Cc1ccccc1)n1ccnc1 (centres undefined) | 1040 | 47 | > 1000 |  | 
CC(/C(=N\OCCCCC(=O)O)c1ccccc1)n1ccnc1 (centres undefined) | 295000 |  | 160 |  | 
O=C(O)CCCCO/N=C(/Cn1ccnc1)c1ccccc1 | 46200 |  | 270 |  | 
O=C(O)CCCCCO/N=C(/c1ccccc1)C(Cc1ccccc1)n1ccnc1 (centres undefined) | 970 | 26 | > 1000 |  | 
CCCCCC/C(=N\OCCCCC(=O)O)C(Cc1ccccc1)n1ccnc1 (centres undefined) | 3000 |  | 50 |  | 
O=C(O)COCCO/N=C(\c1ccccc1)C(Cc1ccccc1)n1ccnc1 (centres undefined) | 880 | 28 | > 1000 |  | 
O=C(O)CCCCO/N=C(\C1CCCCC1)C(Cc1cnccn1)n1ccnc1 (centres undefined) | 190 |  | 70 |  | 
O=C(O)CCCCO/N=C(\c1ccccc1)C(Cc1ccc(Cl)cc1)n1ccnc1 (centres undefined) | 40 |  | 890 |  | 
O=C(O)CCCCO/N=C(/c1ccccc1)C(Cc1ccc(F)cc1)n1ccnc1 (centres undefined) | 530 |  | 60 | 280 | 
Cc1ccc(CC(/C(=N/OCCCCC(=O)O)C2CCCCC2)n2ccnc2)cc1 (centres undefined) | 70 |  | 140 |  | 
O=C(O)CCCCO/N=C(\C1CCCCC1)C(Cc1ccc(C(F)(F)F)cc1)n1ccnc1 (centres undefined) | 50 |  | 900 |  | 
O=C(O)CCCO/N=C(\Cn1ccnc1)C1CCCCC1 | > 100000 |  | > 1000 |  | 8
CCCCCC/C(Cn1ccnc1)=N\OCCCCC(=O)O | 19700 |  | 360 |  | 
CS(=O)(=O)c1ccc(CC(/C(=N/OCCCCC(=O)O)C2CCCCC2)n2ccnc2)cc1 (centres undefined) | 230 | 32 | > 1000 |  | 
O=C(O)CCCO/N=C(/Cn1ccnc1)C1CCCCC1 | 49300 |  | > 1000 |  | 44
O=C(O)CCCCO/N=C(\C1CCCCC1)C(Cc1cccc(F)c1)n1ccnc1 (centres undefined) | 30 |  | 270 |  | 
O=C(O)CCCCO/N=C(\C1CCCCC1)C(Cc1ccc(F)cc1)n1ccnc1 (centres undefined) | 20 |  | 370 | 300 | 
O=C(O)Cc1ccc(CCNS(=O)(=O)c2ccc(Cl)cc2)cc1 [DALTROBAN] |  |  | > 100000 |  | 
CC(C)(CCCO/N=C(\c1ccccc1)C(Cc1ccccc1)n1ccnc1)C(=O)O (centres undefined) | 4160 |  | 760 |  | 
O=C(O)CCCCO/N=C(\c1ccccc1)C(Cc1ccccc1)n1ccnc1 (centres undefined) | 170 |  | 50 | 370 | 
CC(C)(CCO/N=C(\c1ccccc1)C(Cc1ccccc1)n1ccnc1)CC(=O)O (centres undefined) | 230 |  | 530 |  | 
CS(=O)(=O)c1ccc(/C(=N\OCCCCC(=O)O)C(Cc2ccccc2)n2ccnc2)cc1 (centres undefined) | 21000 | 12 | > 1000 |  | 
O=C(O)CCCCO/N=C(\C1CCCCC1)C(Cc1ccccn1)n1ccnc1 (centres undefined) | 3280 |  | 300 |  | 
O=C(O)CCCCO/N=C(/c1ccccc1)C(Cc1ccccc1)n1ccnc1 (centres undefined) | 1160 |  | 20 | 2100 | 
COc1ccc(CC(/C(=N/OCCCCC(=O)O)C2CCCCC2)n2ccnc2)cc1 (centres undefined) | 70 |  | 320 |  | 
O=C(O)CCCCCO/N=C(\Cn1ccnc1)c1ccccc1 | 74500 |  | > 1000 |  | 2

SMILES | IC50 (Thromboxane A2 receptor) [nM] | inhibition [1] [%] | IC50 (Thromboxane-A synthase) [nM] | IC50 (Homo sapiens) [nM] | inhibition [2] [%]
O=C(O)CCCCO/N=C(/C1CCCCC1)C(Cc1cccc(F)c1)n1ccnc1 (centres undefined) | 140 |  | 250 |  | 
O=C(O)CCCCO/N=C(\C1CCCCC1)C(Cc1ccco1)n1ccnc1 (centres undefined) | 280 |  | 100 |  | 
O=C(O)CCCO/N=C(\Cn1ccnc1)c1ccccc1 | > 100000 |  | > 1000 |  | 17
O=C(O)CCCCCO/N=C(\Cn1ccnc1)C1CCCCC1 | 23900 |  | > 1000 |  | 19
CCCCCC/C(Cn1ccnc1)=N/OCCCCC(=O)O | 12200 |  | 40 |  | 
O=C(O)/C=C/c1ccc(Cn2ccnc2)cc1 [OZAGREL] | > 100000 |  |  |  | 
O=C(O)CCCCO/N=C(\C1CCCCC1)C(Cc1ccccc1)n1ccnc1 (centres undefined) | 80 |  | 60 | 440 | 
CCOC(=O)CCCCO/N=C(\C1CCCCC1)C(Cc1ccccc1)n1ccnc1 (centres undefined) | 1300 |  | 430 |  | 
O=C(O)/C=C/CCO/N=C(\c1ccccc1)C(Cc1ccccc1)n1ccnc1 (centres undefined) | 120 | 26 | > 1000 |  | 
O=C(O)CCCCO/N=C(/c1cccnc1)c1cccc(C(F)(F)F)c1 [RIDOGREL] | 2100 |  | 30 | 3300 | 
O=C(O)CCCCO/N=C(\Cn1ccnc1)c1ccccc1 | 14700 |  | 170 |  | 
O=C(O)CCCCO/N=C(\c1ccccc1)C(Cc1ccc(F)cc1)n1ccnc1 (centres undefined) | 40 |  | 390 | 210 | 
O=C(O)CCCCCO/N=C(\c1ccccc1)C(Cc1ccccc1)n1ccnc1 (centres undefined) | 160 |  | 1100 |  | 
O=C(O)CCCCO/N=C(\c1ccc(Br)cc1)C(Cc1ccccc1)n1ccnc1 (centres undefined) | 2390 | 15 | > 1000 |  | 
O=C(O)CCCCO/N=C(\C1CCCCC1)C(Cc1ccccc1F)n1ccnc1 (centres undefined) | 300 |  | 350 |  | 
CC(/C(=N/OCCCCC(=O)O)c1ccccc1)n1ccnc1 (centres undefined) | 73000 | 37 | > 1000 |  | 
O=C(O)CCCCO/N=C(\Cn1ccnc1)c1cccnc1 | > 100000 |  | > 1000 |  | 24
O=C(O)CCCCO/N=C(\Cn1ccnc1)C1CCCCC1 | 53100 |  | 40 | 2440 | 
CSc1ccc(/C(=N\OCCCCC(=O)O)C(Cc2ccccc2)n2ccnc2)cc1 (centres undefined) | 7500 | 49 | > 1000 |  | 
O=C(O)CCCCO/N=C(\C1CCCCC1)C(CC1CCCCC1)n1ccnc1 (centres undefined) | 1900 | 43 | > 1000 |  | 
O=C(CCCCO/N=C(\C1CCCCC1)C(Cc1ccccc1)n1ccnc1)NO (centres undefined) | 520 |  | 710 |  | 
O=C(O)CCCCO/N=C(/c1ccccc1)C(Cc1ccc(Cl)cc1)n1ccnc1 (centres undefined) | 170 |  | 250 |  | 
C/C(=N\OCCCCC(=O)O)C(Cc1ccccc1)n1ccnc1 (centres undefined) | 23400 |  | 200 |  | 
O=C(O)CCCCO/N=C(/Cn1ccnc1)C1CCCCC1 | 27300 |  | 640 |  | 
O=C(O)CCCCO/N=C(/C1CCCCC1)C(Cc1ccccc1)n1ccnc1 (centres undefined) | 970 |  | 100 |  | 
